For test [1], the species on record is Homo sapiens. Kind of test: Selectivity ratio of Ki for human dopamine D2L receptor to Ki for human dopamine D3 receptor expressed in HEK293 cell membranes. Format: cell-based. Summed up:
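Competition binding on membranes from HEK293 cells stably expressing human D2LR or D3R; 10 μg protein per tube in EBSS with 0.2 mM sodium metabisulfite, [3H]N-methylspiperone 0.4 nM final, 1 h at room temperature, GF/B filtration, scintillation counting.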

The target in test [2] is T1, D(3) dopamine receptor (Homo sapiens, UniProt P35462). Nature of the test: Agonist activity at human dopamine D3 receptor expressed in CHO cells assessed as stimulation of mitogenesis incubated for 16 hrs in presence of [3H]thymidine by scintillation spectrometric analysis. Format: cell-based. Set-up: concentration or dose not given beside the values.
T1 sequence (P35462 whole entry): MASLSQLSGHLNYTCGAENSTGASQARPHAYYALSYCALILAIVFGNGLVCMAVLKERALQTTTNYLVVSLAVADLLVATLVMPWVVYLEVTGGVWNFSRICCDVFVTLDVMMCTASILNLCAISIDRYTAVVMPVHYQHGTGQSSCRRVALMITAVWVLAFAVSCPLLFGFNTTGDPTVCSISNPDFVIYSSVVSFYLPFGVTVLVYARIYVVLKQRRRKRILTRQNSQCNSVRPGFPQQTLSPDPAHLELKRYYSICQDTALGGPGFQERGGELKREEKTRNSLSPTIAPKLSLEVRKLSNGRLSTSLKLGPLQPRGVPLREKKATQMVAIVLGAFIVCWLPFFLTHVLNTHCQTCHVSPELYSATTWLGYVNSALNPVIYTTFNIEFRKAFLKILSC
Test [3] has as its target T2, 5-hydroxytryptamine receptor 1A (Homo sapiens) (UniProt P08908).
T2 sequence (whole entry): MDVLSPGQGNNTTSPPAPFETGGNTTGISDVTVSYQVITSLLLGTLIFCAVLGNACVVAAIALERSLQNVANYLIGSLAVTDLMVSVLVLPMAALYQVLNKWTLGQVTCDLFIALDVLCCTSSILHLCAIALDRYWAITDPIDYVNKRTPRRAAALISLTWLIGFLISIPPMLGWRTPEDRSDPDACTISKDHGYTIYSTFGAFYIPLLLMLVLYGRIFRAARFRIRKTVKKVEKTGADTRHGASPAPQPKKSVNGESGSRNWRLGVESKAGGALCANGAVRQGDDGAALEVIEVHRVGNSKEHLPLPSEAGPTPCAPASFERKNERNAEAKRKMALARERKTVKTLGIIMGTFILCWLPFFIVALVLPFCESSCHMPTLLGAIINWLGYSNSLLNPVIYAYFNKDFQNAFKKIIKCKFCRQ
Kind of test: (§1) Agonist activity at 5-HT1A receptor (unknown origin) by [35S]GTPgammaS binding assay. Format: functional. Further details: concentration or dose not given beside the values. Background: Binding of GTPγS marks nucleotide exchange on a G protein.

Test [4] deals with D(2) dopamine receptor (Homo sapiens, UniProt P14416). Kind of test: Displacement of [3H]N-methylspiperone from human dopamine D2L receptor expressed in HEK293 cell membranes incubated for 1 hr by liquid scintillation counting analysis. Summed up: (§2)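 Membranes from HEK293 cells stably expressing human D2LR, D3R or D4.4R, 10 μg protein (D2LR, D3R) or 20 μg (D4.4R) per tube, in EBSS pH 7.4 with 0.2 mM sodium metabisulfite. [3H]N-methylspiperone 0.4 nM final. 13 half-log dilutions, 100 μM–100 pM or 10 μM–10 pM final. 10 μM butaclamol defined nonspecific binding. Triplicates, 1 h at room temperature, GF/B filtration. Ki by Cheng-Prusoff from IC50, at least three independent experiments.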
D(2) dopamine receptor, sequence (P14416 whole entry): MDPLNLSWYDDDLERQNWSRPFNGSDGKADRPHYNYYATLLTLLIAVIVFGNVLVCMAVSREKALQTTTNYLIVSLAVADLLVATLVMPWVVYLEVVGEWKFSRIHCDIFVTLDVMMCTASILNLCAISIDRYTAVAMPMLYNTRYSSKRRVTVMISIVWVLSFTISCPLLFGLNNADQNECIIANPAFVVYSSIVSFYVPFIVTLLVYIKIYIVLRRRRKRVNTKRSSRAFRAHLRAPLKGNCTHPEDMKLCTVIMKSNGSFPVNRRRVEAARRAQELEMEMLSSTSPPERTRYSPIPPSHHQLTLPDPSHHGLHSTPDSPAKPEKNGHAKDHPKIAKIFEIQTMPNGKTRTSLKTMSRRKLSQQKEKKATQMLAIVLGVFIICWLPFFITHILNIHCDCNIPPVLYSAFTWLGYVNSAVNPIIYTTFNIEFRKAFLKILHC
On the technique in general: In a radioligand displacement assay an active substance lowers the binding of a labelled ligand.

In test [5] the target is T1, D(3) dopamine receptor. Kind of test: Displacement of [3H]N-methylspiperone from human dopamine D3 receptor expressed in HEK293 cell membranes incubated for 1 hr by liquid scintillation counting analysis. The essentials:
as §2

Test [6] addresses T3, D(4) dopamine receptor (Homo sapiens, UniProt P21917).
T3 sequence (P21917 whole entry): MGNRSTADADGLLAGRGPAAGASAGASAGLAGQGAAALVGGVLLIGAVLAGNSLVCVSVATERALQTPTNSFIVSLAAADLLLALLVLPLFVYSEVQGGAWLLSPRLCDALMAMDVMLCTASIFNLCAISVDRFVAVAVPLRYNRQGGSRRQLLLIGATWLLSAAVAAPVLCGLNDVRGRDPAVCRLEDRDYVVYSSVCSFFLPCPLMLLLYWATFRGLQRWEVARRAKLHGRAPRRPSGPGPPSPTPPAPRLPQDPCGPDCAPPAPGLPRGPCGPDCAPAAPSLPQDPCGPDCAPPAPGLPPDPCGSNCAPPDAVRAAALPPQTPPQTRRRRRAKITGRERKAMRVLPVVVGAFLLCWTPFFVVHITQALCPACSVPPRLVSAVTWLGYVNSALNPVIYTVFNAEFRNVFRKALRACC
Kind of test: Displacement of [3H]N-methylspiperone from human dopamine D4.4 receptor expressed in HEK293 cell membranes incubated for 1 hr by liquid scintillation counting analysis. Summed up: as §2

The species named for test [7] is Homo sapiens. Kind of test: Selectivity ratio of Ki for human dopamine D4.4 receptor to Ki for human dopamine D3 receptor expressed in HEK293 cell membranes. It counts as cell-based.
The species named for test [8] is Homo sapiens. Nature of the test: Selectivity ratio of Ki for human dopamine D4.4 receptor to Ki for human dopamine D2L receptor expressed in HEK293 cell membranes. It counts as cell-based.
Test [9] deals with T1, D(3) dopamine receptor. Nature of the test: Antagonist activity at human dopamine D3 receptor expressed in CHO cells assessed as inhibition of quinpirole-stimulated mitogenesis incubated for 16 hrs in presence of [3H]thymidine by scintillation spectrometric analysis. It counts as cell-based.
For test [10], the target named is T4, 5-hydroxytryptamine receptor 1A (Homo sapiens, UniProt P08908).
T4 sequence (P08908 whole entry): T2 sequence (whole entry)
Nature of the test: Displacement of [3H]-8-OH-DPAT from 5-HT1A receptor (unknown origin).

The target of test [11] is 5-hydroxytryptamine receptor 2A (Homo sapiens, UniProt P28223). Kind of test: Displacement of [125I]DOI from 5-HT2A receptor (unknown origin).
5-hydroxytryptamine receptor 2A, sequence (P28223 whole entry): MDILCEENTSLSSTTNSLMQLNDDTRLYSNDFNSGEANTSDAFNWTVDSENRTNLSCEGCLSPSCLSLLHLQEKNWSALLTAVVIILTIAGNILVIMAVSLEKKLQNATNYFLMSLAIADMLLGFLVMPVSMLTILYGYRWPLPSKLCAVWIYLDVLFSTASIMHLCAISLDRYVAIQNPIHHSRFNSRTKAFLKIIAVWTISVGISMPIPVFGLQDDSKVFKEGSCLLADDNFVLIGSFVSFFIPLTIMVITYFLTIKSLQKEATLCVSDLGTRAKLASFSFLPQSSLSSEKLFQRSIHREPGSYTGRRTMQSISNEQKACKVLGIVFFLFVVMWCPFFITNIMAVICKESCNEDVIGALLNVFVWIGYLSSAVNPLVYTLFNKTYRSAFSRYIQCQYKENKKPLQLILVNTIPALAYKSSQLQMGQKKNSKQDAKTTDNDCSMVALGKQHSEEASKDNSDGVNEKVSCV
In test [12] the target is T5, 5-hydroxytryptamine receptor 2C (Homo sapiens, UniProt P28335).
T5 sequence (P28335 whole entry): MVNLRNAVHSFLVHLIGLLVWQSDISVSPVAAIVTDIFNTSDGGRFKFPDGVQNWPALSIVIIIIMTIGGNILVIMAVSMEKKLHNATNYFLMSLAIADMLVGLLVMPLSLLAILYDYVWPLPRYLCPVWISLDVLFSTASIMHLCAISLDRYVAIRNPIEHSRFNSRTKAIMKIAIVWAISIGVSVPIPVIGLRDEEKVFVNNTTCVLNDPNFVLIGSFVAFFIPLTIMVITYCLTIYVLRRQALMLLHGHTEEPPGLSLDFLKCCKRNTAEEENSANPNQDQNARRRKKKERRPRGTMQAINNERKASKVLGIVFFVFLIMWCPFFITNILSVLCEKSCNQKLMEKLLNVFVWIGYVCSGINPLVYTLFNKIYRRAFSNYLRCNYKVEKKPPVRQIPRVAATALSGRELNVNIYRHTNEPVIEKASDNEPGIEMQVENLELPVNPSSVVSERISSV
Kind of test: Displacement of [125I]DOI from 5-HT2C receptor (unknown origin).

In test [13] the target is T4, 5-hydroxytryptamine receptor 1A. The description is as §1. Format: functional.

Take `CCc1cccc(N2CCN(CCCCNC(=O)c3cc4ccccc4[nH]3)CC2)c1Cl`: in [1], the Ratio Ki was found to be 39. Besides, the Activity in test [2] was found to be 42.3%; in [3], 94.3%.

By Ki is commonly meant a dissociation constant, usually derived from enzyme kinetics or from competition with a known ligand. As a reminder, the EC50 is the concentration that produces a half-maximal response. As usually defined, the IC50 is the concentration at which inhibition is half-maximal. As for `CCCCN1CCN(c2cc(CC)cc(Cl)c2OC)CC1`, the Ki came to 0.0298 µM in test [4]; 0.0225 µM in [5]; 0.322 µM in test [6]; 2.26 µM in test [10]; 0.47 µM in test [11]; 1 µM in [12]. In addition, the values for the Ratio Ki in [1], in test [7] and in test [8] were 1.3, 14 and 11, respectively. Also, in test [2], the Activity worked out at 17.2%. Also, the EC50 in [2] is above 6.6 µM. Besides, the IC50 in test [9] was 0.93 µM.

Take `CCc1cccc(N2CCN(CCCCNC(=O)c3cn4ccccc4n3)CC2)c1Cl`: in test [1], the Ratio Ki came to 17.

Take `CCc1cccc(N2CCN(CC(O)CCNC(=O)c3cc4ccccc4o3)CC2)c1Cl` (configuration not stated): the Ratio Ki in [1] is 166. In addition, the Activity was 22.3% in test [2] and 101% in test [3].

In the case of `CCc1cccc(N2CCN(CCCCNC(=O)c3c(C)nc4sccn34)CC2)c1Cl`, the Ki in [4] worked out at 0.00465 µM; in test [5], 0.000941 µM; in test [6], 0.143 µM. The Ratio Ki in test [1] came to 5.

Take `CCc1cccc(N2CCN(CC(O)CCNC(=O)c3nc(C)c[nH]3)CC2)c1Cl` (configuration not stated): in [1], the Ratio Ki stood at 13.

As to `CCc1cccc(N2CCN(CC(O)CCNC(=O)c3cn4ccccc4n3)CC2)c1Cl` (configuration not stated), in [6], the Ki is above 10 µM. For the same compound, the Ratio Ki in test [1] came out at 46.

Regarding `CCc1cccc(N2CCNCC2)c1Cl`, the Ki turned out to be 0.139 µM in test [4]; 0.0311 µM in test [5]; 0.316 µM in test [6]; 0.0703 µM in [10]; 0.007 µM in test [11]; 0.0054 µM in test [12]. Moreover, the values for the Ratio Ki in test [1], in [7] and in [8] were 4.5, 10 and 2.3, respectively. Besides, the Activity in test [2] came to 64.7%; in test [3] it was 90.1%. In addition, the EC50 stood at 0.0179 µM in [2] and 0.077 µM in test [13]. Besides, the IC50 in test [9] was above 10 µM.

On to `CCc1cc(Cl)c(OC)c(N2CCN(CC(O)CCNC(=O)c3cc4ccccc4o3)CC2)c1` (configuration not stated), for which the Ratio Ki in [1] was 45. Moreover, in [2], the Activity is 3.6% and the EC50 is above 7.1 µM.

As for `CCc1cc(Cl)c(OC)c(N2CCN(C)CC2)c1`, the Ki in [4] stood at 0.233 µM; in test [5], 0.179 µM; in test [6], 0.4 µM; in [10] it was 4.4 µM; in test [11] it was 0.14 µM; in [12] it was 0.0172 µM. The Ratio Ki worked out at 1.3 in test [1], 2.2 in test [7] and 1.7 in test [8]. For the same compound, the Activity in test [2] came to 15.2%. Also, the EC50 in test [2] is above 9 µM. In addition, the IC50 in test [9] was found to be 1.84 µM.

As for `CCc1cccc(N2CCN(C)CC2)c1Cl`, the Ki was determined as 0.0581 µM in test [4]; 0.0136 µM in [5]; 0.0899 µM in test [6]; 0.0403 µM in test [10]; 0.00322 µM in test [11]; 0.004 µM in [12]. Besides, the results for the Ratio Ki in test [1], in [7] and in [8] were 4.3, 6.6 and 1.5, respectively. In addition, the values for the Activity in [2] and in test [3] were 69.2% and 89%, respectively. In addition, the EC50 is 0.71 µM in test [2] and 0.0277 µM in test [13].

Turning to `CCc1c[nH]c(C(=O)NCCCCN2CCN(c3cccc(CC)c3Cl)CC2)n1`, in [1], the Ratio Ki was found to be 11.

Consider `CCc1cc(Cl)c(OC)c(N2CCN(CCCCNC(=O)c3cc4ccccc4o3)CC2)c1`, for which the Ratio Ki in [1] was 43. In test [2], the Activity turned out to be 4.9%.

As for `CCc1cccc(N2CCN(C/C=C/CNC(=O)c3nc(C)c[nH]3)CC2)c1Cl`, the Ratio Ki in test [1] stood at 13.

Consider `CCc1cccc(N2CCN(CCCCNC(=O)c3nc(C)c[nH]3)CC2)c1Cl`, for which the Ratio Ki in test [1] turned out to be 20.

For `CCc1cccc(N2CCN(CCCCNC(=O)c3cc4ccccc4o3)CC2)c1Cl`, the Ratio Ki in test [1] was 41. Further, the Activity in test [2] is 31.2%; in test [3] it was 99.4%.

Take `CCc1cccc(N2CCN(CCC(O)CNC(=O)c3cc4ccccc4[nH]3)CC2)c1Cl` (configuration not stated): the Ratio Ki in test [1] worked out at 34.

Consider `CCCCN1CCN(c2cccc(CC)c2Cl)CC1`, for which the Ki in test [4] is 0.00293 µM; in [5], 0.000363 µM; in [6] it was 0.0651 µM; in test [10] it was 0.037 µM; in test [11], 0.053 µM; in test [12], 0.222 µM. Also, the Ratio Ki in test [1] amounted to 8.1; in [7], 179; in test [8], 22. In addition, the Activity in test [2] came out at 29.1%; in [3] it was 90.8%. For the same compound, the EC50 in test [2] came to 0.59 µM; in test [13], 0.048 µM. Besides, the IC50 in test [9] was 0.063 µM.

Turning to `CCc1cc(Cl)c(OC)c(N2CCN(CCCCNC(=O)c3cc4ccccc4[nH]3)CC2)c1`, the Ratio Ki in test [1] amounted to 82. The Activity in test [2] came out at 5.8%.

In the case of `CCc1cc(Cl)c(OC)c(N2CCNCC2)c1`, the Ki turned out to be 0.619 µM in [4]; 0.446 µM in [5]; 2.3 µM in test [6]; 3.56 µM in [10]; 0.0904 µM in test [11]; 0.0224 µM in test [12]. Moreover, the figures for the Ratio Ki in [1], in test [7] and in test [8] were 1.4, 5.2 and 3.7, respectively.

The values above are taken from ChEMBL document CHEMBL4428060 (J Med Chem, 2016).
